Experimental data from ChEMBL document CHEMBL5385854, “Discovery of PPARγ and glucocorticoid receptor dual agonists to promote the adiponectin and leptin biosynthesis in human bone marrow mesenchymal stem cells” (Eur J Med Chem, 2023).
The source made the active and inactive calls. The calls are words filed in the database; no cut-off is given here.

What was measured:
[1] = Induction of leptin biosynthesis in human BMMSC cells assessed as leptin level at 1 uM measured after 7 days by ELISA (RVB = 18 + /- 18 pg/ml); format: functional, Mesenchymal stem cells; settings: time 7 day
[2] = Induction of adiponectin biosynthesis in human BMMSC cells assessed as adiponectin level at 10 uM measured after 7 days by ELISA (IDX Control = 100 +/- 57 pg/ml); format: functional, Mesenchymal stem cells; settings: time 7 day
[3] = Induction of leptin biosynthesis in human BMMSC cells assessed as leptin level at 10 uM measured after 7 days by ELISA (RVB = 18 + /- 18 pg/ml); format: functional, Mesenchymal stem cells; settings: time 7 day
[4] = Induction of leptin biosynthesis in human BMMSC cells assessed as fold increase in production at 30 uM measured after 10 days by ELISA relative to control; settings: time 10 day
[5] = Induction of adiponectin biosynthesis in human BMMSC cells assessed as fold increase in production at 30 uM measured after 7 days by ELISA relative to IDX control; format: functional, Mesenchymal stem cells; settings: time 7 day, 168 h
Outline: (§1)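 Human bone-marrow MSCs grown in low-glucose DMEM (1 g/L) with 10% FBS, 1% penicillin-streptomycin and 1% Glutamax. Compounds were given in adipogenic IDX medium, refreshed on days 3 and 6. On day 7, supernatant adiponectin was quantified by Quantikine ELISA against the IDX control. Mean ± SD, n = 3 independent experiments; one-way ANOVA with post-hoc tests.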

[6] = test system: Mesenchymal stem cells; experiment: Induction of adipogenesis in human BMMSC cells assessed as increase in lipid droplet accumulation at 5 uM after 7 days by Oil red O and hematoxylin staining based assay relative to IDX control; format: functional, cell-based; settings: time 7.0 day
Outline: (§2)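 hBM-MSCs grown in low-glucose DMEM (1 g/L) with 10% FBS, Glutamax and penicillin-streptomycin, then differentiated in IDX medium containing compound, refreshed on days 3 and 6. On day 7, cells fixed in 10% neutral buffered formalin for 40 min and stained with 0.2% Oil Red O for 15 min, nuclei with hematoxylin. Dye eluted in isopropanol and read at 540 nm against IDX control.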

[7] = Induction of leptin biosynthesis in human BMMSC cells assessed as leptin level at 5 uM measured after 7 days by ELISA (RVB = 18 + /- 18 pg/ml); format: functional, Mesenchymal stem cells; settings: time 7 day
[8] = Induction of adiponectin biosynthesis in human BMMSC cells assessed as adiponectin level at 5 uM measured after 7 days by ELISA (IDX Control = 100 +/- 57 pg/ml); format: functional, Mesenchymal stem cells; settings: time 7 day; outline: as §1
[9] = Induction of adiponectin biosynthesis in human BMMSC cells assessed as adiponectin level measured after 7 days by ELISA; settings: Mesenchymal stem cells, 168 h
[10] = Induction of adiponectin biosynthesis in human BMMSC cells assessed as adiponectin level at 300 uM measured after 7 days by ELISA (IDX Control = 100 +/- 57 pg/ml); format: functional, Mesenchymal stem cells; settings: time 7 day; outline: as §1
[11] = Induction of leptin biosynthesis in human BMMSC cells assessed as leptin level at 300 uM measured after 7 days by ELISA (RVB = 18 + /- 18 pg/ml); format: functional, Mesenchymal stem cells; settings: time 7 day
[12] = test system: Mesenchymal stem cells; experiment: Induction of adipogenesis in human BMMSC cells assessed as increase in lipid droplet accumulation at 30 uM after 7 days by Oil red O and hematoxylin staining based assay relative to IDX control; format: functional, cell-based; settings: time 7.0 day; outline: as §2

## C[C@@H]1C[C@H]2[C@@H]3CCC4=CC(=O)C=C[C@]4(C)[C@@]3(F)[C@@H](O)C[C@]2(C)[C@@]1(O)C(=O)CO [DEXAMETHASONE]
[1]
  Activity: 632 pg/mL

## Cc1cc(O)c(C(=O)/C=C/c2ccccc2)c(=O)o1
[2]
  Activity: 580 pg/mL
[3]
  Activity: 38 pg/mL

## COc1cc(/C=C/C(=O)c2c(O)cc(C)oc2=O)ccc1O (stereo in doubt; form 2)
[2]
  Activity: 399 pg/mL
[3]
  Activity: 82 pg/mL
[4]
  fold change (FC): 2.58
[5]
  fold change (FC): 3.18

## Cc1cc(O)c(C(=O)/C=C/c2ccoc2)c(=O)o1
[2]
  Activity: 320 pg/mL
[3]
  Activity: 171 pg/mL

## CCc1ccc(CCOc2ccc(CC3SC(=O)NC3=O)cc2)nc1 (configuration not stated) [PIOGLITAZONE]
[6]
  Activity: Active
[7]
  Activity: 33 pg/mL
[8]
  Activity: 812 pg/mL
[9]
  EC50: 0.6 µM

## COc1cc(/C=C/C(=O)c2c(O)cc(C)oc2=O)ccc1O (stereo in doubt; form 1) [listing 1 of 2 here]
[5]
  fold change (FC): 3.3

## COc1cc(/C=C/C(=O)c2c(O)cc(C)oc2=O)ccc1F
[2]
  Activity: 567 pg/mL
[3]
  Activity: 40 pg/mL

## Cc1cc(O)c(C(=O)/C=C/c2ccsc2)c(=O)o1
[2]
  Activity: 486 pg/mL
[3]
  Activity: 193 pg/mL

## Cc1cc(O)c(C(=O)/C=C/c2ccccn2)c(=O)o1
[2]
  Activity: 396 pg/mL
[3]
  Activity: 95 pg/mL

## Cc1cc(O)c(C(=O)/C=C/c2ccc(F)cc2)c(=O)o1
[2]
  Activity: 576 pg/mL
[3]
  Activity: 30 pg/mL

## COc1ccc(/C=C/C(=O)c2c(O)cc(C)oc2=O)cc1OC
[2]
  Activity: 747 pg/mL
[3]
  Activity: 80 pg/mL

## CC(=O)Oc1ccccc1C(=O)O [ASPIRIN]
[10]
  Activity: 330 pg/mL
[11]
  Activity: 20 pg/mL

## Cc1cc(O)c(C(=O)/C=C/c2ccc(F)c(F)c2)c(=O)o1
[2]
  Activity: 432 pg/mL
[3]
  Activity: 76 pg/mL

## Cc1cc(O)c(C(=O)/C=C/c2ccc(O)c(O)c2)c(=O)o1
[2]
  Activity: 243 pg/mL
[3]
  Activity: 16 pg/mL

## COc1cc(/C=C/C(=O)c2c(O)cc(C)oc2=O)ccc1O (stereo in doubt; form 1) [listing 2 of 2 here]
[12]
  Activity: Active

## Cc1cc(O)c(C(=O)/C=C/c2cc(F)cc(F)c2)c(=O)o1
[2]
  Activity: 172 pg/mL
[3]
  Activity: 33 pg/mL

## Cc1cc(O)c(C(=O)/C=C/c2ccc3c(c2)OCO3)c(=O)o1
[2]
  Activity: 208 pg/mL
[3]
  Activity: 91 pg/mL

## Cc1cc(O)c(C(=O)/C=C/c2c[nH]c3ccccc23)c(=O)o1
[2]
  Activity: 396 pg/mL
[3]
  Activity: 41 pg/mL

## COc1ccc(Cl)cc1C(=O)NCCc1ccc(S(=O)(=O)NC(=O)NC2CCCCC2)cc1 [GLYBURIDE]
[6]
  Activity: Active
[7]
  Activity: 30 pg/mL
[8]
  Activity: 475 pg/mL

## Cc1cc(O)c(C(=O)/C=C/c2ccc(C)c(C)c2)c(=O)o1
[2]
  Activity: 438 pg/mL
[3]
  Activity: 17 pg/mL
